ChEMBL document CHEMBL1909618, “Non-steroidal dissociated glucocorticoid agonists: indoles as A-ring mimetics and function-regulating pharmacophores” (Bioorg Med Chem Lett, 2011)
Calls of active or inactive are those of the source. The calls are words filed in the database; no cut-off is given here.

How the values were obtained:
[1] = target: T1, Androgen receptor (Homo sapiens) (UniProt P10275); assay: Displacement of [3H]-testosterone from human recombinant androgen receptor expressed in baculovirus infected insect cells at 1200 nM
T1 sequence (whole entry): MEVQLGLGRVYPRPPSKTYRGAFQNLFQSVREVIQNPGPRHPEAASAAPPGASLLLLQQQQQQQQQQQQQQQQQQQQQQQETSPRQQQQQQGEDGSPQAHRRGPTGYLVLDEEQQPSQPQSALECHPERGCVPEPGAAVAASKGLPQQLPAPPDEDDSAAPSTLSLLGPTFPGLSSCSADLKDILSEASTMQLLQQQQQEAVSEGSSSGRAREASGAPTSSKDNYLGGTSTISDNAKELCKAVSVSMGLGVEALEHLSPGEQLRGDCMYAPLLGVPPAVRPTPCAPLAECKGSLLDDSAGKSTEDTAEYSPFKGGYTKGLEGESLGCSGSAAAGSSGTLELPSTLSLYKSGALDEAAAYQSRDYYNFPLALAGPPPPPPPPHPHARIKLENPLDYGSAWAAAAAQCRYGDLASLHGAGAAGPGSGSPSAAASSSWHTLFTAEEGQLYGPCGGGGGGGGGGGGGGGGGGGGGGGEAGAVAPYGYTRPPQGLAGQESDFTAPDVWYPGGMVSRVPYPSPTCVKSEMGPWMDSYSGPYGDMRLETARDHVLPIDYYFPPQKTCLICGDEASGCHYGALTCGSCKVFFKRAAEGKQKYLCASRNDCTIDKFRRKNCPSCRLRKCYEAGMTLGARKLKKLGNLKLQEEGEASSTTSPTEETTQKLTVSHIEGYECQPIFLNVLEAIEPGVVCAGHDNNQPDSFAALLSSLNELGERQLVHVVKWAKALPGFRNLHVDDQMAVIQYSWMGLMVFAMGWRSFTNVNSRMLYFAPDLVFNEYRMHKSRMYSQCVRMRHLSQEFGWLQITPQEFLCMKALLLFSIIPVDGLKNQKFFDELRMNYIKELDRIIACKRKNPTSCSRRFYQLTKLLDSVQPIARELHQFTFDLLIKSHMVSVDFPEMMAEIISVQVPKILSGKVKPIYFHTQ
Procedure, shortened: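 Competition of test compound at a single concentration against 10 nM ³H-testosterone for binding to recombinant human AR in lysates of baculovirus-infected cells. Dihydrotestosterone at 2 µM served as the positive control. Results are expressed as % of control.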

[2] = target: T2, Glucocorticoid receptor (Homo sapiens) (UniProt P04150); assay: Agonist activity at glucocorticoid receptor in HFF assessed as inhibition of IL1-induced IL-6 production after 18 to 24 hrs relative to Dexamethasone; type: functional
T2 sequence (whole entry): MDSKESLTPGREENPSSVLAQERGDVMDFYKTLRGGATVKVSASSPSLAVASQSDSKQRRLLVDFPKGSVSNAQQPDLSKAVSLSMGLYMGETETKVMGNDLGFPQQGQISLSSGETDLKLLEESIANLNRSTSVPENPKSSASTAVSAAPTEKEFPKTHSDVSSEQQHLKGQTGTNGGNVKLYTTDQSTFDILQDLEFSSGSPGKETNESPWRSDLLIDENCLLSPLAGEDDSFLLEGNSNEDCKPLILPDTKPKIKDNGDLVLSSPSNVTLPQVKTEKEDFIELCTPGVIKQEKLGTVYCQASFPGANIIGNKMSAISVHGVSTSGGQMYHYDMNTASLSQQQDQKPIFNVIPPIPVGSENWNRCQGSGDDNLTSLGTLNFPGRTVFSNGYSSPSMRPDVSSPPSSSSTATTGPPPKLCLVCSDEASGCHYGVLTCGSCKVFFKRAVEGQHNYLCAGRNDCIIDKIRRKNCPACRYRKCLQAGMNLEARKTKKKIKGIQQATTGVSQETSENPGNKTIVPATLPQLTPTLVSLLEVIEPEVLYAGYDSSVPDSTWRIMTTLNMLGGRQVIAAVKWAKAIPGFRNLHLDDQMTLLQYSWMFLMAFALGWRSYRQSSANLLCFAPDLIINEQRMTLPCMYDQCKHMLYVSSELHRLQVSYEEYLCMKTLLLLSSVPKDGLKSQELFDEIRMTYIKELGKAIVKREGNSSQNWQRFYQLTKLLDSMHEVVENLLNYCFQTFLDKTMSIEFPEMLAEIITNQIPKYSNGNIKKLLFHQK
Procedure, shortened: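 Human foreskin fibroblasts stimulated with IL-1 (1 ng/mL) in the presence of test compound, incubated at 37 °C for 18–24 h. IL-6 in the culture medium was quantified by electrochemiluminescence, DELFIA or ELISA. IC50 and % maximal efficacy were reported.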

Glucocorticoid receptor [3] = target: T3, Glucocorticoid receptor (Homo sapiens, UniProt P04150); assay: Transactivation activity of glucocorticoid receptor in HFF assessed as induction of aromatase activity by measuring beta-estradiol activity after 18 to 24 hrs by ELISA; details: read-out: EC50
T3 sequence (P04150 whole entry): T2 sequence (whole entry)

Glucocorticoid receptor [4] = target: T3, Glucocorticoid receptor; assay: Displacement of tetramethylrhodamine-labeled Dexamethasone from human recombinant glucocorticoid receptor expressed in baculovirus infected insect cells by fluorescence polarization assay
[5] = Half life in B10.R3 mouse at 1 mg/kg, iv; type: ADME, organism-based; design: dose 1 mg/kg, route intravenous; details: in vivo
Procedure, shortened: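 Mouse PK: IV dose 1 mg/kg in PEG400/water (70:30); oral dose 30 mg/kg given as a suspension in 30% Cremophor. Values are the mean of 3 mice.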

Mus musculus [6] = assay: Antiarthritic activity in B10.R3 mouse collagen-induced arthritis model assessed as AUC of disease progression inhibition at 10 mg/kg, po qd for 5 weeks; type: functional; details: B10.R3, 840 h
Procedure, shortened: (§1)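 B10.RIII mice immunized with porcine type II collagen plus complete Freund's adjuvant were enrolled at the first signs of arthritis. They were dosed orally once daily for 5 weeks; vehicle was 30% Cremophor RH. All four paws were scored 1–4 (maximum 16 per animal). Disease-score AUCs from 10 mice per group were compared with vehicle by Mann–Whitney test.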

Mus musculus [7] = assay: Toxicity in B10.R3 mouse collagen-induced arthritis model assessed as change in serum free fatty acids level at 30 mg/kg, po qd for 5 weeks relative to control; type: organism-based; design: dose 30 mg/kg, route oral; details: in vivo, 840 h
Procedure, shortened: (§2)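 Arthritic B10.RIII CIA mice were dosed orally once daily for 5 weeks. At day 35 they were anesthetized with ketamine (50 mg/kg) and xylazine (15 mg/kg). Body fat was assessed by whole-body density scan. Serum triglycerides were measured by enzymatic kit (Wako L-Type TG-H) and free fatty acids by NEFA-C. Results are expressed as % change versus vehicle and compared by t-test.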

Mus musculus [8] = assay: Toxicity in B10.R3 mouse collagen-induced arthritis model assessed as change in serum triglyceride level at 30 mg/kg, po qd for 5 weeks relative to control; type: organism-based; design: dose 30 mg/kg, route oral; details: in vivo, 840 h; procedure, shortened: as §2
Mus musculus [9] = assay: Antiarthritic activity in B10.R3 mouse collagen-induced arthritis model assessed as AUC of disease progression inhibition at 30 mg/kg, po qd for 5 weeks; type: functional; details: B10.R3, 840 h; procedure, shortened: as §1
[10] = target: T2, Glucocorticoid receptor (Homo sapiens); assay: Agonist activity at glucocorticoid receptor in human HeLa cells transfected with luciferase gene linked to MMTV promoter assessed as luciferase transactivation activity relative to Dexamethasone; type: functional, cell-based
Procedure, shortened: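 HeLa cells stably carrying an MMTV-luciferase construct were exposed to compound for 6 h at 37 °C, 5% CO2. Cells were then lysed and luminescence read with a Steady-Glo reagent. EC50 and % maximal efficacy were reported.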

| Activity [1] | Efficacy [2] | EC50 (Glucocorticoid receptor [3]) | IC50 (Glucocorticoid receptor [4]) | half-life [5] | Efficacy [10] | Compound | inhibition in vivo at 10 mg/kg (Mus musculus [6]) | Activity (Mus musculus [7]) | Activity (Mus musculus [8]) | inhibition in vivo at 30 mg/kg (Mus musculus [9]) |
| --- | --- | --- | --- | --- | --- | --- | --- | --- | --- | --- |
| inactive | 87% | 0.018 µM | 0.01 µM | – | – | COc1ccc(F)cc1C(C)(C)C[C@@](O)(Cc1cc2ccccc2[nH]1)C(F)(F)F | – | – | – | – |
| – | 88% | 0.12 µM | 0.002 µM | 2.5 h | 10% | CC(C)(C[C@@](O)(Cc1cc2ccc(C#N)cc2[nH]1)C(F)(F)F)c1cc(S(C)(=O)=O)cc2c1OCC2 | 62% | 8% | 11% | 45% |
